In ChEMBL document CHEMBL1133016, “Opiate aromatic pharmacophore structure-activity relationships in CTAP analogues determined by topographical bias, two-dimensional NMR, and biological activity assays” (J Med Chem, 2000):
pIC50: −log10 of the molar value. Bridge positions count the residues as written; N and C are the ends. Square brackets hold non-standard residues; d marks the D form. Peptide text beside a SMILES is read from it. dTic = O=C(O)[C@H]1Cc2ccccc2CN1; Pen = CC(C)(S)[C@H](N)C(=O)O

Tests used:
Cavia porcellus [1] = organism: Cavia porcellus; test: Evaluated for antagonist activity as the rightward fold shift of dose response curve of the known agonist PL-017 in Guinea pig ileum (GPI) at 1 uM concentration of compound; format: functional
Summary of the method: (§1)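 Longitudinal muscle-myenteric plexus strips from nonterminal ileum of male Hartley guinea pigs (250-500 g). Held in Krebs-bicarbonate at 37 °C under 95% O₂/5% CO₂, 1 g resting tension after 15 min unloaded equilibration. Stimulated transmurally at 0.1 Hz, 0.4 ms pulses, supramaximal voltage. Agonist twitch effect read after 3 min incubation; antagonist added 2 min before agonist. Mean ± SEM.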

Mus musculus = organism: Mus musculus; test: Evaluated for agonist activity as percent inhibition in electrically evoked twitch height in mouse vas deferens (MVD) at 1 uM concentration of compound; format: functional
Summary of the method: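 Vasa deferentia from male ICR mice (25-40 g), held in magnesium-free Krebs at 37 °C under 95% O₂/5% CO₂. Hung 15 min without tension, then under 0.5 g resting tension. Stimulated transmurally at 0.1 Hz, 2 ms pulses, supramaximal voltage. Twitch inhibition read 3 min after agonist, expressed relative to the pre-dose twitch height. Mean ± SEM.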

Cavia porcellus [2] = organism: Cavia porcellus; test: Evaluated for agonist activity as percent inhibition in electrically evoked twitch height in Guinea pig ileum (GPI) at 1 uM concentration of compound; format: functional; summary of the method: as §1
[3] = molecular target: Delta-type opioid receptor (Rattus norvegicus, UniProt P33533); test: Binding affinity for rat brain Opioid receptor delta 1
Sequence of Delta-type opioid receptor (P33533 whole entry): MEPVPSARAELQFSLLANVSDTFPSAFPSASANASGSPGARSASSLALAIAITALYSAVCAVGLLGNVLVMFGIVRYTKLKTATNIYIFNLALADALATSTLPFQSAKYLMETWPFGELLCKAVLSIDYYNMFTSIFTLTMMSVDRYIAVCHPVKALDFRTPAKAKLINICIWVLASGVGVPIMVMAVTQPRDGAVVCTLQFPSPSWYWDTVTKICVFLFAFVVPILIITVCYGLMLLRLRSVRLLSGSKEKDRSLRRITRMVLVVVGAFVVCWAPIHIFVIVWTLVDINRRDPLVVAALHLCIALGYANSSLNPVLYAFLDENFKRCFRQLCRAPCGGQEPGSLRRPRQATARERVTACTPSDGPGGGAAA
Summary of the method: (§2)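 Whole-brain membranes from adult Sprague-Dawley rats (250-300 g), homogenized at 0 °C in 50 mM Tris-HCl pH 7.4, centrifuged at 48 000g, and preincubated at 25 °C to strip endogenous ligand. Competition run for 3 h at 25 °C in Tris-HCl with BSA, bestatin, bacitracin, captopril and PMSF. Radioligand was [3H][4′-Cl-Phe4]DPDPE 0.75 nM for δ or [3H]DAMGO 1.0 nM for μ, with ≥10 analogue concentrations. Nonspecific binding defined with 10 µM naltrexone; each analogue tested ≥3 times.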

Mu-type opioid receptor = Mu-type opioid receptor (Rattus norvegicus, UniProt P33535); test: Binding affinity for rat brain Opioid receptor mu 1; summary of the method: as §2
Sequence of Mu-type opioid receptor (P33535 whole entry): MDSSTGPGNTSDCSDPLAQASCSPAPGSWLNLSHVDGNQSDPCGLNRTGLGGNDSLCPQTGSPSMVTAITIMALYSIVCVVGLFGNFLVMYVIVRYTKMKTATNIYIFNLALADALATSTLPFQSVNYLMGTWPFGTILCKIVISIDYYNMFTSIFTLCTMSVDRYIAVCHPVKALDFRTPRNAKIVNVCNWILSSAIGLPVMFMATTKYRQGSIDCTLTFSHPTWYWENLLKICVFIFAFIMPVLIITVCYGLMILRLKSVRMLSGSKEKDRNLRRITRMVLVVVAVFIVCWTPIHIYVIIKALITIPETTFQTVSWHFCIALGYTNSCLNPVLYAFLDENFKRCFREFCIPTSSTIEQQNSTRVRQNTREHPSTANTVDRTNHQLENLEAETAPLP

Cavia porcellus [4] = organism: Cavia porcellus; test: Evaluated for antagonist activity as the rightward fold shift of dose response curve of the known agonist PL-017 in Guinea pig ileum (GPI). 1-fold indicates no change in the dose response curve; format: functional; summary of the method: as §1

SMILES | PL-017 shift (Cavia porcellus [1]) | inhibition at 1 µM (Mus musculus) | inhibition at 1 µM (Cavia porcellus [2]) | pIC50 [3] | pIC50 (Mu-type opioid receptor) | PL-017 shift (Cavia porcellus [4])
C[C@@H](O)[C@H](NC(=O)[C@H]1NC(=O)[C@H]([C@@H](C)O)NC(=O)[C@H](CCCNC(=N)N)NC(=O)[C@@H](Cc2c[nH]c3ccccc23)NC(=O)[C@H](Cc2ccc(O)cc2)NC(=O)[C@@H](NC(=O)[C@H](N)Cc2ccccc2)CSSC1(C)C)C(N)=O | 55 | 17% | 4% |  |  | 
C[C@@H](O)[C@H](NC(=O)[C@H]1NC(=O)[C@H]([C@@H](C)O)NC(=O)[C@H](CCCN=C(N)N)NC(=O)[C@@H](Cc2c[nH]c3ccccc23)NC(=O)[C@H](Cc2ccc(O)cc2)NC(=O)[C@@H](NC(=O)[C@H](N)[C@@H](C)c2ccccc2)CSSC1(C)C)C(N)=O [listing 1 of 2 here] |  |  |  | 5.88 | 7.68 | 
C[C@@H](O)[C@H](NC(=O)[C@H]1NC(=O)[C@H]([C@@H](C)O)NC(=O)[C@H](CCCN=C(N)N)NC(=O)[C@@H](Cc2c[nH]c3ccccc23)NC(=O)[C@H](Cc2ccc(O)cc2)NC(=O)[C@@H](NC(=O)[C@H](N)[C@@H](C)c2ccccc2)CSSC1(C)C)C(N)=O [listing 2 of 2 here] | 15 | 8% | 0% |  |  | 
C[C@H](c1ccccc1)[C@@H](N)C(=O)N[C@H]1CSSC(C)(C)[C@@H](C(=O)N[C@H](C(N)=O)[C@@H](C)O)NC(=O)[C@H]([C@@H](C)O)NC(=O)[C@H](CCCN=C(N)N)NC(=O)[C@@H](Cc2c[nH]c3ccccc23)NC(=O)[C@H](Cc2ccc(O)cc2)NC1=O [listing 1 of 2 here] |  |  |  | 5.92 | 7.70 | 
C[C@H](c1ccccc1)[C@@H](N)C(=O)N[C@H]1CSSC(C)(C)[C@@H](C(=O)N[C@H](C(N)=O)[C@@H](C)O)NC(=O)[C@H]([C@@H](C)O)NC(=O)[C@H](CCCN=C(N)N)NC(=O)[C@@H](Cc2c[nH]c3ccccc23)NC(=O)[C@H](Cc2ccc(O)cc2)NC1=O [listing 2 of 2 here] | 19 | 34% | 0% |  |  | 
C[C@H](c1c[nH]c2ccccc12)[C@H](N)C(=O)N[C@H]1CSSC(C)(C)[C@@H](C(=O)N[C@H](C(N)=O)[C@@H](C)O)NC(=O)[C@H]([C@@H](C)O)NC(=O)[C@H](CCCNC(=N)N)NC(=O)[C@@H](Cc2c[nH]c3ccccc23)NC(=O)[C@H](Cc2ccc(O)cc2)NC1=O |  |  |  | 5.13 | 5.47 | 
C[C@H](c1c[nH]c2ccccc12)[C@H](N)C(=O)N[C@H]1CSSC(C)(C)[C@@H](C(=O)N[C@H](C(N)=O)[C@@H](C)O)NC(=O)[C@H]([C@@H](C)O)NC(=O)[C@H](CCCN=C(N)N)NC(=O)[C@@H](Cc2c[nH]c3ccccc23)NC(=O)[C@H](Cc2ccc(O)cc2)NC1=O | 1 | 0% | 0% |  |  | 
C[C@@H](O)[C@H](NC(=O)[C@H]1NC(=O)[C@H]([C@@H](C)O)NC(=O)[C@H](CCCN=C(N)N)NC(=O)[C@@H](Cc2c[nH]c3ccccc23)NC(=O)[C@H](Cc2ccc(O)cc2)NC(=O)[C@@H](NC(=O)[C@H](N)Cc2c[nH]c3ccccc23)CSSC1(C)C)C(N)=O [listing 1 of 2 here] |  |  |  | 5.45 | 8.86 | 
C[C@@H](O)[C@H](NC(=O)[C@H]1NC(=O)[C@H]([C@@H](C)O)NC(=O)[C@H](CCCN=C(N)N)NC(=O)[C@@H](Cc2c[nH]c3ccccc23)NC(=O)[C@H](Cc2ccc(O)cc2)NC(=O)[C@@H](NC(=O)[C@H](N)Cc2c[nH]c3ccccc23)CSSC1(C)C)C(N)=O [listing 2 of 2 here] | 1 | 13.6% | 43% |  |  | 
C[C@@H](O)[C@H](NC(=O)[C@H]1NC(=O)[C@H]([C@@H](C)O)NC(=O)[C@H](CCCNC(=N)N)NC(=O)[C@@H](Cc2c[nH]c3ccccc23)NC(=O)[C@H](Cc2ccc(O)cc2)NC(=O)[C@@H](NC(=O)[C@@H](N)[C@@H](C)c2ccccc2)CSSC1(C)C)C(N)=O |  |  |  | < 4.82 | 5.82 | 
C[C@@H](O)[C@H](NC(=O)[C@H]1NC(=O)[C@H]([C@@H](C)O)NC(=O)[C@H](CCCN=C(N)N)NC(=O)[C@@H](Cc2c[nH]c3ccccc23)NC(=O)[C@H](Cc2ccc(O)cc2)NC(=O)[C@@H](NC(=O)[C@@H](N)[C@@H](C)c2ccccc2)CSSC1(C)C)C(N)=O | 1 | 35% | 0% |  |  | 
C[C@@H](O)[C@H](NC(=O)[C@H]1NC(=O)[C@H]([C@@H](C)O)NC(=O)[C@H](CCCN=C(N)N)NC(=O)[C@@H](Cc2c[nH]c3ccccc23)NC(=O)[C@H](Cc2ccc(O)cc2)NC(=O)[C@@H](NC(=O)[C@H]2Cc3c([nH]c4ccccc34)CN2)CSSC1(C)C)C(N)=O [listing 1 of 2 here] |  |  |  | 6.68 | 6.76 | 
C[C@@H](O)[C@H](NC(=O)[C@H]1NC(=O)[C@H]([C@@H](C)O)NC(=O)[C@H](CCCN=C(N)N)NC(=O)[C@@H](Cc2c[nH]c3ccccc23)NC(=O)[C@H](Cc2ccc(O)cc2)NC(=O)[C@@H](NC(=O)[C@H]2Cc3c([nH]c4ccccc34)CN2)CSSC1(C)C)C(N)=O [listing 2 of 2 here] | 1.2 |  | 18% |  |  | 
C[C@H](c1ccccc1)[C@H](N)C(=O)N[C@H]1CSSC(C)(C)[C@@H](C(=O)N[C@H](C(N)=O)[C@@H](C)O)NC(=O)[C@H]([C@@H](C)O)NC(=O)[C@H](CCCN=C(N)N)NC(=O)[C@@H](Cc2c[nH]c3ccccc23)NC(=O)[C@H](Cc2ccc(O)cc2)NC1=O [listing 1 of 2 here] |  |  |  | 4.88 | 5.27 | 
C[C@H](c1ccccc1)[C@H](N)C(=O)N[C@H]1CSSC(C)(C)[C@@H](C(=O)N[C@H](C(N)=O)[C@@H](C)O)NC(=O)[C@H]([C@@H](C)O)NC(=O)[C@H](CCCN=C(N)N)NC(=O)[C@@H](Cc2c[nH]c3ccccc23)NC(=O)[C@H](Cc2ccc(O)cc2)NC1=O [listing 2 of 2 here] |  | 0% | 13% |  |  | 1
C[C@@H](O)[C@H](NC(=O)[C@H]1NC(=O)[C@H]([C@@H](C)O)NC(=O)[C@H](CCCNC(=N)N)NC(=O)[C@@H](Cc2c[nH]c3ccccc23)NC(=O)[C@H](Cc2ccc(O)cc2)NC(=O)[C@@H](NC(=O)[C@H](N)[C@@H](C)c2c[nH]c3ccccc23)CSSC1(C)C)C(N)=O |  |  |  | 5.13 | 7.92 | 
C[C@@H](O)[C@H](NC(=O)[C@H]1NC(=O)[C@H]([C@@H](C)O)NC(=O)[C@H](CCCN=C(N)N)NC(=O)[C@@H](Cc2c[nH]c3ccccc23)NC(=O)[C@H](Cc2ccc(O)cc2)NC(=O)[C@@H](NC(=O)[C@H](N)[C@@H](C)c2c[nH]c3ccccc23)CSSC1(C)C)C(N)=O | 68 | 0% | 0% |  |  | 
C[C@H](c1c[nH]c2ccccc12)[C@@H](N)C(=O)N[C@H]1CSSC(C)(C)[C@@H](C(=O)N[C@H](C(N)=O)[C@@H](C)O)NC(=O)[C@H]([C@@H](C)O)NC(=O)[C@H](CCCNC(=N)N)NC(=O)[C@@H](Cc2c[nH]c3ccccc23)NC(=O)[C@H](Cc2ccc(O)cc2)NC1=O |  |  |  | 5.44 | 7.73 | 
C[C@H](c1c[nH]c2ccccc12)[C@@H](N)C(=O)N[C@H]1CSSC(C)(C)[C@@H](C(=O)N[C@H](C(N)=O)[C@@H](C)O)NC(=O)[C@H]([C@@H](C)O)NC(=O)[C@H](CCCN=C(N)N)NC(=O)[C@@H](Cc2c[nH]c3ccccc23)NC(=O)[C@H](Cc2ccc(O)cc2)NC1=O | 39 | 3.7% | 0% |  |  | 
C[C@@H](O)[C@H](NC(=O)[C@H]1NC(=O)[C@H]([C@@H](C)O)NC(=O)[C@H](CCCNC(=N)N)NC(=O)[C@@H](Cc2c[nH]c3ccccc23)NC(=O)[C@H](Cc2ccc(O)cc2)NC(=O)[C@@H](NC(=O)[C@@H](N)[C@@H](C)c2c[nH]c3ccccc23)CSSC1(C)C)C(N)=O |  |  |  | 5.04 | 5.87 | 
C[C@@H](O)[C@H](NC(=O)[C@H]1NC(=O)[C@H]([C@@H](C)O)NC(=O)[C@H](CCCN=C(N)N)NC(=O)[C@@H](Cc2c[nH]c3ccccc23)NC(=O)[C@H](Cc2ccc(O)cc2)NC(=O)[C@@H](NC(=O)[C@@H](N)[C@@H](C)c2c[nH]c3ccccc23)CSSC1(C)C)C(N)=O | 2.6 | 0% | 0% |  |  | 
C[C@@H](O)[C@H](NC(=O)[C@H]1NC(=O)[C@H]([C@@H](C)O)NC(=O)[C@H](CCCN=C(N)N)NC(=O)[C@@H](Cc2c[nH]c3ccccc23)NC(=O)[C@H](Cc2ccc(O)cc2)NC(=O)[C@@H](NC(=O)[C@H]2Cc3ccccc3CN2)CSSC1(C)C)C(N)=O (H-[dTic]CY[dW]RT[Pen]T-NH2; disulfide 2-7) | 60 | 10% | 1% |  |  | 
